Assay results from ChEMBL document CHEMBL1132241, “Novel multidrug resistance reversal agents” (J Med Chem, 1999).

Key:
Mus musculus [1] = assay: Relative tumor growth inhibition against human epidermoid carcinoma KB/8.5 implanted subcutaneously only in mice at 8 mg/kg (DOX); type: functional; conditions: route subcutaneous
Procedure, shortened: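 KB/8.5 cells grown in RPMI 1640 with 5% fetal calf serum plus colchicine (10 ng/mL), which was removed for two passages. 8 × 10^6 cells were then implanted sc in athymic nude mice. At 100-300 mg tumor mass, mice were grouped 5-10/group. Doxorubicin was given as a single iv dose (8 mg/kg). Tumor mass was measured on day 14, and relative growth was compared with saline control.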

[2] = Partition coefficient (logP); type: physicochemical; conditions: octanol/water
Mus musculus [3] = assay: Percent tumor growth inhibition against human epidermoid carcinoma KB/8.5 implanted subcutaneously in mice at 200 mg/kg of compound along with 8 mg/kg (DOX ) was determined; type: functional
Procedure, shortened: (§1)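 Athymic nude mice bearing sc KB/8.5 tumors (8×10^6 cells, colchicine withdrawn for two passages), grouped at 100–300 mg tumor mass, 5–10 mice/group. Doxorubicin 8 mg/kg given once iv; reversal agent or placebo given sc 2 h before and 2 h after. Tumor mass on day 14 used for relative tumor growth versus doxorubicin alone; Student t-test on log RTG.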

S1B1-20 [4] = assay: In vitro concentration required to inhibit tumor activity on subclone of human colon carcinoma cells (S1-B1-20) resistant to bisantrene; type: functional, cell-based
Procedure, shortened: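 S1-B1-20 cells (S1 clone of LS 174 T, selected in bisantrene over 12–16 weeks) plated at 20 000 cells/well with or without 20 μM bisantrene, plus test agent 0.1–80 μM from DMSO stock (final DMSO ≤0.1%). 3 days, 37 °C, 7% CO2. Survival by sulforhodamine B at 540 nm. IC50 from best-fit curve of difference score (survival alone minus survival with bisantrene) at 50; 2–4 sets of measurements.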

[5] = (§2) In vitro concentration at which 50% of human colon carcinoma cells (S1-B1-20) resistant to bisantrene have survived; type: ADME, cell-based, S1B1-20; conditions: S1-B1-20 human colon carcinoma cells resistant to bisantrene, read-out: LD50 (the source's name)
Procedure, shortened: (§3)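 S1-B1-20 cells (LS 174 T-derived S1 clone selected in bisantrene over 12–16 weeks), trypsinized, 20 000 cells/well. Test agent alone in DMSO (≤0.1% final), 0.1–80 µM, 3 days at 37 °C, 7% CO2. Survival by sulforhodamine B read at 540 nm versus untreated cells. Two to four measurement sets were made, and the value is the concentration giving 50% survival from a best-fit curve.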

Mus musculus [6] = assay: Percent increase in mean life span relative to treatment with an equivalent dose of vincristine alone at 25 mg/kg in mice with vincristine-resistantmurine leukemia P388/VCR cells; type: functional
Procedure, shortened: (§4)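 CDF1 mice were implanted ip with 1 × 10^6 P388/VCR cells. Agent and 0.2 mg/kg vincristine were given simultaneously ip once daily, days 1–7. Mean survival over up to 30 days was compared with vincristine alone at an equivalent dose, giving % increase in life span. Student t-test was applied to mean survival time.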

Mus musculus [7] = assay: Percent increase in mean life span in mice infected with leukemia P388/VCR, at 25 mg/Kg dose; type: functional
Procedure, shortened: (§5)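 CDF1 mice (groups of 10–15) were implanted ip with 1 × 10^6 P388/VCR cells. Agent plus 0.2 mg/kg vincristine were given together ip once daily on days 1–7, starting 1 day post-implant, in cremophor/ethanol or propylene glycol/ethanol vehicle. Survival was recorded to 30 days. Result is the % increase in mean life span versus placebo control.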

Mus musculus [8] = assay: Percent increase in mean life span when 0.2 mg/kg vincristine was administered ip once daily on days 1-7, in mice infected with leukemia P388/VCR; type: functional; set-up: concentration or dose not given beside the values; conditions: route intraperitoneal
Procedure, shortened: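 CDF1 mice bearing ip P388/VCR (1 × 10^6 cells) received 0.2 mg/kg vincristine ip once daily on days 1–7. Mean survival to 30 days was expressed as % increase in life span relative to placebo control.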

Mus musculus [9] = assay: Percent tumor growth inhibition against human epidermoid carcinoma KB/8.5 implanted subcutaneously in mice at 50 mg/kg of compound along with 8 mg/kg (DOX ) was determined; type: functional; procedure, shortened: as §1
S1B1-20 [10] = assay: as §2; type: ADME, cell-based; conditions: s1b1-20, read-out: LD50 (the source's name); procedure, shortened: as §3
Mus musculus [11] = assay: Percent tumor growth inhibition against human epidermoid carcinoma KB/8.5 implanted subcutaneously in mice at 100 mg/kg of compound along with 8 mg/kg (DOX ) was determined; type: functional; procedure, shortened: as §1
Mus musculus [12] = assay: Percent increase in mean life span in mice infected with leukemia P388/VCR, at 50 mg/Kg dose; type: functional; procedure, shortened: as §5
Mus musculus [13] = assay: Percent increase in mean life span relative to treatment with an equivalent dose of vincristine alone at 50 mg/kg in mice with vincristine-resistantmurine leukemia P388/VCR cells; type: functional; procedure, shortened: as §4
Mus musculus [14] = assay: Percent increase in mean life span in mice infected with leukemia P388/VCR, at 12.5 mg/Kg dose; type: functional; procedure, shortened: as §5
Mus musculus [15] = assay: Percent increase in mean life span in mice infected with leukemia P388/VCR, at 100 mg/Kg dose; type: functional
Procedure, shortened: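 CDF1 mice were implanted ip with 1 × 10^6 P388/VCR cells (line passaged in DBA/2 ascites). Agent at 100 mg/kg in Cremophor/ethanol/saline was given ip once daily on days 1–7 without vincristine. Survival was followed to 30 days. Result is the % increase in mean life span versus placebo.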

Mus musculus [16] = assay: Percent increase in mean life span relative to treatment with an equivalent dose of vincristine alone at 12.5 mg/kg in mice with vincristine-resistantmurine leukemia P388/VCR cells; type: functional; procedure, shortened: as §4

| Structure (SMILES) | Relative tumor growth (Mus musculus [1]) | logP ([2]; read-out: logP) | TGI (Mus musculus [3]) | IC50 (S1B1-20 [4]; Homo sapiens, S1B1-20) | CC50 [5] | ILS (Mus musculus [8]) | other results |
| --- | --- | --- | --- | --- | --- | --- | --- |
| COc1cc2c(cc1OC)CN(CCCCCC(Sc1ccc(C)cc1)c1ccc3c(c1)OCO3)CC2 (stereo not given) | 100 | 7.31 | 39% | 0.5 µM | 15.9 µM | – | – |
| COc1ccc(C(CCCCCCN2CCc3cc(OC)c(OC)cc3C2)Sc2ccc(C)cc2)cc1O (stereo not given) | 75 | 7.67 | 54% | 0.84 µM | 13.1 µM | – | – |
| COc1ccc(C(CCCCCN2CCc3cc(OC)c(OC)cc3C2)SC(C)(C)C)cc1OC (stereo not given) | 67 | 6.54 | 53% | 3.58 µM | 76.8 µM | – | – |
| COc1ccc(C(C#N)(CCCCCCCCCCCN2CCc3cc(OC)c(OC)cc3C2)Sc2ccc(C)cc2)cc1OC (stereo not given) | 39 | – | – | 1.74 µM | 10.8 µM | 24% | ILS at 25 mg/kg (Mus musculus [6]): 14%; ILS at 25 mg/kg (Mus musculus [7]): 42%; logP [2]: 9.35; TGI (Mus musculus [9]): 61% |
| COc1ccc(C(C#N)(CCCCCN2Cc3cc(OC)c(OC)cc3C2)Sc2ccc(C)cc2)cc1OC (stereo in doubt; 44) | – | – | – | – | – | – | IC50 (S1B1-20 [4]; s1b1-20): 0.26 µM; CC50 (S1B1-20 [10]): 11.4 µM |
| COc1ccc(C(C#N)(CCCCCN2CCc3cc4c(cc3C2)OCO4)Sc2ccc(C)cc2)cc1OC (stereo not given) | – | 6.08 | – | 3.09 µM | 30 µM | 24% | ILS at 25 mg/kg (Mus musculus [6]): 16%; ILS at 25 mg/kg (Mus musculus [7]): 38% |
| COc1ccc(C(C#N)(CCCCCN2Cc3cc(OC)c(OC)cc3C2)SC2CCCCC2)cc1OC (stereo in doubt; 28c) | – | – | – | – | – | – | IC50 (S1B1-20 [4]; s1b1-20): 0.35 µM; CC50 (S1B1-20 [10]): 15 µM |
| COc1cc2c(cc1OC)CN(CCCCCCC(Sc1ccccc1)c1ccccc1)CC2 (stereo not given) | 59 | 7.99 | – | 3.82 µM | 24.6 µM | 15% | ILS at 25 mg/kg (Mus musculus [6]): 46%; TGI (Mus musculus [11]): 65%; ILS at 25 mg/kg (Mus musculus [7]): 68% |
| COc1cc2c(cc1OC)CN(CCCCCCC(Sc1ccc(C)cc1)c1ccc(OC)c(OCCn3ccnc3)c1)CC2 (stereo in doubt; 47) | – | – | – | – | – | – | TGI (Mus musculus [11]): 56%; Relative tumor growth (Mus musculus [1]; 8 mg/kg): 80; IC50 (S1B1-20 [4]; s1b1-20): 0.29 µM; CC50 (S1B1-20 [10]): 5.64 µM |
| COc1ccc(C(C#N)(CCCCCN2Cc3cc(OC)c(OC)cc3C2)Sc2ccc(C)cc2)cc1OC (stereo in doubt; 28a) | 67 | 5.55 | – | – | – | 15% | ILS at 25 mg/kg (Mus musculus [6]): 41%; ILS at 25 mg/kg (Mus musculus [7]): 63%; TGI (Mus musculus [9]): 65%; IC50 (S1B1-20 [4]; s1b1-20): 0.81 µM; CC50 (S1B1-20 [10]): 22.8 µM |
| COc1ccc(C(C#N)(CCCCCN2CCc3cc(OC)c(OCc4ccccc4)cc3C2)Sc2ccc(C)cc2)cc1OC (stereo not given) | 100 | 7.95 | 71% | 0.85 µM | 40 µM | – | – |
| COC(=O)C(CCCN1CCc2cc(OC)c(OC)cc2C1)(Sc1ccc(C)cc1)c1ccc(OC)c(OC)c1 (stereo not given) | – | 5.54 | – | 1.47 µM | 32.8 µM | 13% | ILS at 50 mg/kg (Mus musculus [12]): 25%; ILS at 50 mg/kg (Mus musculus [13]): 11% |
| COc1ccc(C(C#N)(CCCCCN2CCc3cc(OC)c(OC)cc3C2)Sc2ccc(C)cc2)cc1OC (stereo not given) | 69 | 6.18 | – | 0.37 µM | 13.6 µM | 37% | ILS at 12.5 mg/kg (Mus musculus [14]): 83%; ILS at 100 mg/kg (Mus musculus [15]): -4%; TGI (Mus musculus [9]): 59%; ILS at 12.5 mg/kg (Mus musculus [16]): 33% |
| COc1ccc(C(C#N)(CCCCCN2CCc3ccccc3C2)Sc2ccc(C)cc2)cc1OC (stereo not given) | – | 6.72 | – | 2.56 µM | 24.7 µM | 14% | ILS at 25 mg/kg (Mus musculus [6]): 11%; ILS at 25 mg/kg (Mus musculus [7]): 27% |
| COc1ccc(C(C#N)(CCN2CCc3cc(OC)c(OC)cc3C2)Sc2ccc(C)cc2)cc1OC (stereo not given) | – | 4.59 | – | 2.3 µM | 33.7 µM | 67% | ILS at 12.5 mg/kg (Mus musculus [14]): 89%; ILS at 12.5 mg/kg (Mus musculus [16]): 13% |
| COc1ccc(C(CCCCCN2CCc3cc4c(cc3C2)OCO4)Sc2ccc(C)cc2)cc1OC (stereo not given) | 100 | 7.31 | 57% | – | 24.9 µM | – | – |
| COc1ccc(C(C#N)(CCCCCCN2CCc3cc(OC)c(OC)cc3C2)Sc2ccc(C)cc2)cc1OC (stereo not given) | – | 6.71 | – | 0.3 µM | 13.5 µM | 37% | ILS at 12.5 mg/kg (Mus musculus [14]): 68%; ILS at 12.5 mg/kg (Mus musculus [16]): 23% |
| COc1ccc(C(C#N)(CCCN2CCc3cc(OC)c(OC)cc3C2)Sc2ccc(C)cc2)cc1OC (stereo not given) | 39 | 5.12 | – | 0.46 µM | 24 µM | 51% | ILS at 50 mg/kg (Mus musculus [12]): 73%; ILS at 50 mg/kg (Mus musculus [13]): 15%; ILS at 100 mg/kg (Mus musculus [15]): -3%; TGI (Mus musculus [9]): 63% |
| COc1ccc2c(c1)CCN(CCCCCC(C#N)(Sc1ccc(C)cc1)c1ccc(OC)c(OC)c1)C2 (stereo not given) | – | 6.64 | – | 1.92 µM | 15.7 µM | 26% | ILS at 12.5 mg/kg (Mus musculus [14]): 56%; ILS at 12.5 mg/kg (Mus musculus [16]): 24% |
| COc1ccc(CC2c3cc(OC)c(OC)cc3CCN2CCCCCC(C#N)(Sc2ccc(C)cc2)c2ccc(OC)c(OC)c2)cc1OC (stereo not given) | 64 | 7.57 | 58% | 1.06 µM | 78.2 µM | – | – |
